Laboratory results: ChEMBL document CHEMBL4385592, “4-Imidazo[2,1-b]thiazole-1,4-DHPs and neuroprotection: preliminary study in hits searching” (Eur J Med Chem, 2019)

Tests used:
[1] = target: T1, Voltage-gated L-type calcium channel (Homo sapiens, UniProt Q13936+Q13698+Q01668+O60840); test: (§1) Inhibition of voltage-dependent L-type calcium channel in human U373MG cells assessed as protection against oxygen glucose deprivation/reperfusion-induced injury by measuring recovery of cell viability at 1 uM administered at onset of reperfusion period measured after 16 hrs by alamar blue assay relative to control; format: cell-based
Method in brief: (§2)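 U-373 MG astrocytoma cells seeded at 30000 cells/ml and grown 24 or 48 h (37 °C/5% CO2). OGD: 24 h at 37 °C in glucose-free DMEM pre-bubbled with 95% N2/5% CO2, in a sealed nitrogen-flushed chamber. Then 16 h reperfusion in normal medium; compounds added at reperfusion, diluted from DMSO stock (DMSO ≤0.1%). Viability by alamarBlue, 4 h at 37 °C, fluorescence ex 530–560/em 590 nm. Expressed as % recovery from injury, mean ± S.E. of ≥3 experiments in sixuplicate.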

[2] = target: T1, Voltage-gated L-type calcium channel; test: as §1, with “at 20” for “at 1”; format: cell-based; method in brief: as §2
[3] = target: T1, Voltage-gated L-type calcium channel; test: Inhibition of voltage-dependent L-type calcium channel in human SH-SY5Y cells assessed as protection against glutamate-induced excitotoxicity by measuring recovery of cell viability at 1 uM measured after 24 hrs by alamar blue-based fluorescence method relative to control
[4] = target: T1, Voltage-gated L-type calcium channel; test: Inhibition of voltage-dependent L-type calcium channel in human SH-SY5Y cells assessed as protection against glutamate-induced excitotoxicity by measuring recovery of cell viability at 20 uM measured after 24 hrs by alamar blue-based fluorescence method relative to control
Right cardiac atrium [5] = test: Negative chronotropic activity in guinea pig spontaneously beating right atrium assessed as decrease in atrial rate; format: tissue-based; conditions: Cavia porcellus
[6] = Selectivity ratio of EC50 for negative chronotropic activity in guinea pig spontaneously beating right atrium to EC50 for negative inotropic activity in guinea pig left atrium; format: ADME, tissue-based, Cavia porcellus
[7] = target: T2, Voltage-gated L-type calcium channel (Rattus norvegicus, UniProt P22002+Q02485+P27732); test: as §1, with “Wistar rat brain slices” for “human U373MG cells”, “LDH release” for “cell viability”, “20” for “1”, “90 mins” for “16 hrs”, “spectrophotometric” for “alamar blue”; parameters: scale not given: the % may be the effect or the level left; conditions: 1.5 h
[8] = target: T2, Voltage-gated L-type calcium channel; test: as §1, with “Wistar rat brain slices” for “human U373MG cells”, “edema formation” for “cell viability”, “20” for “1”, “90 mins” for “16 hrs by alamar blue assay”; parameters: scale not given: the % may be the effect or the level left; conditions: 1.5 h
Left cardiac atrium [9] = test: Negative inotropic activity in guinea pig left atrium assessed as decrease in developed tension at 5 x 10^-6 M relative to control; format: ADME, tissue-based, Cavia porcellus; parameters: scale not given: the % may be the effect or the level left; conditions: 5 µM
Left cardiac atrium [10] = test: Negative inotropic activity in guinea pig left atrium assessed as decrease in developed tension at 0.001 to 100 uM relative to control; format: ADME, tissue-based; conditions: Cavia porcellus
Right cardiac atrium [11] = test: Negative chronotropic activity in guinea pig spontaneously beating right atrium assessed as decrease in atrial rate at 10^-5 M relative to control; format: ADME, tissue-based, Cavia porcellus; parameters: scale not given: the % may be the effect or the level left; conditions: 10 µM
Aorta [12] = test: Inhibition of calcium-induced contraction in K+-depolarized guinea pig aortic strips at 10^-4 M relative to control; format: tissue-based; conditions: Cavia porcellus
Left cardiac atrium [13] = test: Negative inotropic activity in guinea pig left atrium assessed as decrease in developed tension at 5 x 10^-5 M relative to control; format: ADME, tissue-based, Cavia porcellus; parameters: scale not given: the % may be the effect or the level left; conditions: 50 µM
Aorta [14] = test: Inhibition of calcium-induced contraction in K+-depolarized guinea pig aortic strips at 5 x 10^-5 M relative to control; format: tissue-based; conditions: Cavia porcellus
Left cardiac atrium [15] = test: Negative inotropic activity in guinea pig left atrium assessed as decrease in developed tension at 10^-6 M relative to control; format: ADME, tissue-based, Cavia porcellus; parameters: scale not given: the % may be the effect or the level left; conditions: 1 µM
Left cardiac atrium [16] = test: Negative inotropic activity in guinea pig left atrium assessed as decrease in developed tension at 10^-4 M relative to control; format: ADME, tissue-based, Cavia porcellus; parameters: scale not given: the % may be the effect or the level left; conditions: 100 µM
Right cardiac atrium [17] = test: Negative chronotropic activity in guinea pig spontaneously beating right atrium assessed as decrease in atrial rate at 5 x 10^-5 M relative to control; format: tissue-based, Cavia porcellus; parameters: scale not given: the % may be the effect or the level left; conditions: 50 µM
Left cardiac atrium [18] = test: Negative inotropic activity in guinea pig left atrium assessed as decrease in developed tension at 5 x 10^-7 M relative to control; format: ADME, tissue-based, Cavia porcellus; parameters: scale not given: the % may be the effect or the level left; conditions: 0.5 µM
Right cardiac atrium [19] = test: Negative inotropic activity in guinea pig right atrium assessed as decrease in developed tension at 10^-5 M relative to control; format: ADME, tissue-based, Cavia porcellus; parameters: scale not given: the % may be the effect or the level left; conditions: 10 µM
[20] = system: Left cardiac atrium (Cavia porcellus); test: Negative inotropic activity in guinea pig left atrium assessed as decrease in developed tension
Left cardiac atrium [21] = test: Negative inotropic activity in guinea pig left atrium assessed as decrease in developed tension at 10^-5 M relative to control; parameters: scale not given: the % may be the effect or the level left; conditions: 10 µM

EC50 (Right cardiac atrium [5])	EC50 (Left cardiac atrium [10])	Activity (Right cardiac atrium [11])	Compound	Activity [1]	Activity [2]	Activity [3]	Activity [4]	Activity [7]	Activity [8]	inhibition at 100 µM (Aorta [12])	further results
			COC(=O)C1=C(C)NC(C)=C(C(=O)OC)C1c1c(-c2ccccc2OC)nc2sccn12	< 5%	< 5%	< 5%	< 5%				
2380 nM	25 nM	92%	C=CCOC(=O)C1=C(C)NC(C)=C(C(=O)OCC=C)C1c1c(-c2cc(OC)c([N+](=O)[O-])cc2OC)nc2sccn12	< 5%	< 5%	40.6%	52.3%	51.2%	82%	15%	Ratio EC50 [6]: 95; Activity (Left cardiac atrium [9]): 96%
			COC(=O)C1=C(C)NC(C)=C(C(=O)OC)C1c1c(C(F)(F)F)nc2sc(C)cn12	< 5%	< 5%	35.4%	44.1%	100.3%	63.7%		
			COC(=O)C1=C(C)NC(C)=C(C(=O)OC)C1c1c(-c2cccc(OC)c2)nc2sccn12	< 5%	< 5%	< 5%	< 5%				
			COC(=O)C1=C(C)NC(C)=C(C(=O)OC)C1c1c(-c2cc(OC)c([N+](=O)[O-])cc2OC)nc2sccn12	< 5%	< 5%	31.5%	46.3%				
8480 nM	190 nM	50%	CCOC(=O)C1=C(C)NC(C)=C(C(=O)OCC)C1c1c(-c2ccc(Cl)c([N+](=O)[O-])c2)nc2sc(C)cn12	< 5%	< 5%	< 5%	< 5%	< 5%	< 5%	24%	Ratio EC50 [6]: 25 to 56; Activity (Left cardiac atrium [9]): 64%
			COC(=O)C1=C(C)NC(C)=C(C(=O)OC)C1c1c(C(F)(F)F)nc2sccn12	73%	86.7%	44.1%	84.5%	79.2%	105.4%		
			COC(=O)C1=C(C)NC(C)=C(C(=O)OC)C1c1c(-c2cc(OC)ccc2OC)nc2sc(Cl)cn12	78.8%	99.6%	42%	108.4%	81.3%	91.8%		
980 nM	5150 nM	86%	CCOC(=O)C1=C(C)NC(C)=C(C(=O)OCC)C1c1c(-c2ccccc2F)nc2sccn12	< 5%	36.8%	53.2%	62.2%				Activity (Left cardiac atrium [13]): 55%; inhibition at 50 µM (Aorta [14]): 17%
			COC(=O)C1=C(C)NC(C)=C(C(=O)OC)C1c1c(-c2cc(OC)ccc2OC)nc2sccn12	82.9%	96.7%	51.9%	99%	83.9%	77.6%		
310 nM		90%	CCOC(=O)C1=C(C)NC(C)=C(C(=O)OCC)C1c1c(-c2ccc(OC)c(OC)c2)nc2sc(Br)cn12	9%	55.1%	18.2%	33.4%	57.8%	89.1%		Activity (Left cardiac atrium [9]): 39%; inhibition at 50 µM (Aorta [14]): 5%
			CCOC(=O)C1=C(C)NC(C)=C(C(=O)OCC)C1c1c(-c2cc(OC)ccc2OC)nc2sccn12	36.6%	65.7%	42.8%	67.4%	87%	75.8%		
		25%	CCOC(=O)C1=C(C)NC(C)=C(C(=O)OCC)C1c1c(-c2ccc(F)cc2)nc2sc(Br)cn12	< 5%	< 5%	< 5%	< 5%				Activity (Left cardiac atrium [13]): 37%; inhibition at 50 µM (Aorta [14]): 7%
1730 nM	49 nM	83%	CCOC(=O)C1=C(C)NC(C)=C(C(=O)OCC)C1c1c(-c2ccc(F)cc2)nc2sc(Cl)cn12	32.6%	33.7%	44.9%	47.5%	61.9%	< 5%	3%	Ratio EC50 [6]: 25 to 56; Activity (Left cardiac atrium [15]): 62%
1730 nM	3500 nM		CCOC(=O)C1=C(C)NC(C)=C(C(=O)OCC)C1c1c(-c2ccc(Cl)cc2)nc2sc(Cl)cn12	< 5%	< 5%	25.1%	47.1%			45%	Activity (Left cardiac atrium [16]): 73%; Activity (Right cardiac atrium [17]): 94%
	33 nM	40%	CCOC(=O)C1=C(C)NC(C)=C(C(=O)OCC)C1c1c(-c2cc([N+](=O)[O-])c(Cl)cc2Cl)nc2sc(CC)cn12	21.2%	26.7%	14.7%	41.6%	18%	< 5%	15%	Activity (Left cardiac atrium [18]): 67%; Activity (Right cardiac atrium [19]): 58%; EC50 [20]: 1470 nM
			COC(=O)C1=C(C)NC(C)=C(C(=O)OC)C1c1c(-c2c(OC)ccc(OC)c2[N+](=O)[O-])nc2sc(Cl)cn12	< 5%	< 5%	13.1%	36.8%				
640 nM	25 nM	80%	CCOC(=O)C1=C(C)NC(C)=C(C(=O)OCC)C1c1c(-c2cc(OC)cc(OC)c2)nc2sc(Br)cn12	< 5%	29.6%	17.4%	42.4%	14.5%	< 5%		Ratio EC50 [6]: < 10; Activity (Left cardiac atrium [15]): 93%; inhibition at 50 µM (Aorta [14]): 7%
23 nM			CCOC(=O)C1=C(C)NC(C)=C(C(=O)OCC)C1c1c(-c2ccc(F)cc2)nc2sc(C)cn12	9.1%	13.2%	28.9%	43.1%			12%	Activity (Left cardiac atrium [15]): 37%; Activity (Right cardiac atrium [17]): 86%
			COC(=O)C1=C(C)NC(C)=C(C(=O)OC)C1c1c(-c2ccc(C(F)(F)F)cc2)nc2sccn12	< 5%	< 5%	17.5%	36.6%				
4810 nM	250 nM	78%	CCOC(=O)C1=C(C)NC(C)=C(C(=O)OCC)C1c1c(-c2cc(OC)ccc2OC)nc2sc(C)cn12	< 5%	< 5%	< 5%	< 5%			43%	Ratio EC50 [6]: 20; Activity (Left cardiac atrium [21]): 89%
		35%	CCOC(=O)C1=C(C)NC(C)=C(C(=O)OCC)C1c1c(-c2c(F)cccc2F)nc2sccn12	< 5%	< 5%	19.5%	27.7%			28%	Activity (Left cardiac atrium [15]): 33%
			COC(=O)C1=C(C)NC(C)=C(C(=O)OC)C1c1c(-c2ccccc2)nc2scc(C)n12	< 5%	< 5%	85.1%	130%	100.65%	82.5%		
			COC(=O)C1=C(C)NC(C)=C(C(=O)OC)C1c1c(-c2ccc(OC(F)(F)F)cc2)nc2sccn12	52.3%	54.2%	37.4%	37.7%	93.8%	93.8%		
